Laboratory results reported in ChEMBL document CHEMBL5303300, “EUbOPEN Chemogenomics Library - Multiplex” (2023).
“And” between values parts separate entries of the source, which are not always exact repeats. Equal entries are not always repeated.

Key:
Format in all cases: toxicity, cell-based
[1] = test system: Fibroblast; experiment: Multiplex assay against human fibroblast; details: number of replicates 2
Outline: (§1)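 Cells stained live at seeding with Hoechst33342, BioTracker Green Microtubule Cytoskeleton Dye, MitoTracker Red and Annexin V Alexa Fluor 680 were imaged on a CQ1 microscope at 37°C and 5% CO2 after compound addition. Their classification by CellPathfinder machine-learning gating ran from Hoechst high-intensity objects versus normal cells, to healthy, pyknosed or fragmented nuclei among normal cells, to mitotic or apoptotic among pyknosed cells. Tubulin, mitochondrial-mass and membrane-permeability phenotypes are per cents of healthy-nucleus cells.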

[2] = test system: HEK-293T; experiment: Multiplex assay against HEK293T; details: human, number of replicates 2; outline: as §1
[3] = test system: U2OS; experiment: Multiplex assay against U2OS; details: human, number of replicates 2; outline: as §1
[4] = 12 h, 1 µM, compound concentration 1 uM
[5] = 12 h, 10 µM, compound concentration 10 uM
[6] = 24 h, 1 µM, compound concentration 1 uM
[7] = 24 h, 10 µM, compound concentration 10 uM
[8] = 48 h, 1 µM, compound concentration 1 uM
[9] = 48 h, 10 µM, compound concentration 10 uM

Compound: COc1cc2nc(-c3cc(F)ccc3O)nc(N[C@@H]3CNC[C@H]3C(C)(C)O)c2cc1OC.Cl.Cl
- Population Apoptotic (%) [1, 4]: 35% and 34%
- Population Healthy Nuclei (%) [1, 4]: 60% and 58%
- Population Hoechst High Intensity Objects (%) [1, 4]: 0%
- Population Membrane Permeable-Phenotype (%) [1, 4]: 11% and 9%
- Population Mitochondria Different-Phenotype (%) [1, 4]: 0% and 2%
- Population Mitotic Cells (%) [1, 4]: 65%
- Population Normal (%) [1, 4]: 100%
- Population Pyknosed Nuclei (%) [1, 4]: 33% and 24%
- Population Tubulin-Different-Phenotype (%) [1, 4]: 48% and 46%
- Total Cell Count [1, 4]: 178 and 189
- Population Apoptotic (%) [1, 5]: 72% and 73%
- Population Healthy Nuclei (%) [1, 5]: 8% and 16%
- Population Hoechst High Intensity Objects (%) [1, 5]: 0%
- Population Mitochondria Different-Phenotype (%) [1, 5]: 26% and 25%
- Population Mitotic Cells (%) [1, 5]: 27% and 26%
- Population Normal (%) [1, 5]: 99% and 100%
- Population Pyknosed Nuclei (%) [1, 5]: 85% and 67%
- Population Tubulin-Different-Phenotype (%) [1, 5]: 86% and 67%
- Total Cell Count [1, 5]: 170 and 187
- Population Apoptotic (%) [1, 6]: 44% and 53%
- Population Fragmented Nuclei (%) [1, 6]: 15% and 17%
- Population Healthy Nuclei (%) [1, 6]: 63% and 65%
- Population Hoechst High Intensity Objects (%) [1, 6]: 0%
- Population Membrane Permeable-Phenotype (%) [1, 6]: 4% and 1%
- Population Mitochondria Different-Phenotype (%) [1, 6]: 0% and 3%
- Population Mitotic Cells (%) [1, 6]: 55% and 46%
- Population Normal (%) [1, 6]: 99% and 100%
- Population Pyknosed Nuclei (%) [1, 6]: 21% and 17%
- Population Tubulin-Different-Phenotype (%) [1, 6]: 26% and 37%
- Total Cell Count [1, 6]: 211 and 188
- Population Apoptotic (%) [1, 7]: 87% and 93%
- Population Healthy Nuclei (%) [1, 7]: 1% and 2%
- Population Hoechst High Intensity Objects (%) [1, 7]: 0%
- Population Membrane Permeable-Phenotype (%) [1, 7]: 50% and 25%
- Population Mitochondria Different-Phenotype (%) [1, 7]: 0% and 25%
- Population Mitotic Cells (%) [1, 7]: 12% and 6%
- Population Normal (%) [1, 7]: 100%
- Population Pyknosed Nuclei (%) [1, 7]: 92% and 80%
- Population Tubulin-Different-Phenotype (%) [1, 7]: 50%
- Total Cell Count [1, 7]: 168
- Population Apoptotic (%) [1, 8]: 59% and 75%
- Population Fragmented Nuclei (%) [1, 8]: 13% and 17%
- Population Healthy Nuclei (%) [1, 8]: 75% and 70%
- Population Hoechst High Intensity Objects (%) [1, 8]: 0%
- Population Membrane Permeable-Phenotype (%) [1, 8]: 4% and 1%
- Population Mitochondria Different-Phenotype (%) [1, 8]: 1% and 0%
- Population Mitotic Cells (%) [1, 8]: 40% and 25%
- Population Normal (%) [1, 8]: 100%
- Population Pyknosed Nuclei (%) [1, 8]: 10% and 12%
- Population Tubulin-Different-Phenotype (%) [1, 8]: 27% and 11%
- Total Cell Count [1, 8]: 201 and 191
- Population Apoptotic (%) [1, 9]: 94% and 92%
- Population Fragmented Nuclei (%) [1, 9]: 18% and 9%
- Population Healthy Nuclei (%) [1, 9]: 3% and 4%
- Population Hoechst High Intensity Objects (%) [1, 9]: 0%
- Population Membrane Permeable-Phenotype (%) [1, 9]: 33% and 42%
- Population Mitochondria Different-Phenotype (%) [1, 9]: 0%
- Population Mitotic Cells (%) [1, 9]: 5% and 7%
- Population Normal (%) [1, 9]: 100% and 99%
- Population Pyknosed Nuclei (%) [1, 9]: 77% and 85%
- Population Tubulin-Different-Phenotype (%) [1, 9]: 33% and 85%
- Total Cell Count [1, 9]: 171 and 162
- Population Apoptotic (%) [2, 4]: 40% and 65%
- Population Fragmented Nuclei (%) [2, 4]: 4% and 3%
- Population Healthy Nuclei (%) [2, 4]: 86% and 83%
- Population Hoechst High Intensity Objects (%) [2, 4]: 6% and 5%
- Population Membrane Permeable-Phenotype (%) [2, 4]: 4% and 3%
- Population Mitochondria Different-Phenotype (%) [2, 4]: 24% and 25%
- Population Mitotic Cells (%) [2, 4]: 59% and 34%
- Population Normal (%) [2, 4]: 93% and 94%
- Population Pyknosed Nuclei (%) [2, 4]: 9% and 13%
- Population Tubulin-Different-Phenotype (%) [2, 4]: 78%
- Total Cell Count [2, 4]: 681 and 543
- Population Apoptotic (%) [2, 5]: 78% and 80%
- Population Fragmented Nuclei (%) [2, 5]: 2%
- Population Healthy Nuclei (%) [2, 5]: 62% and 61%
- Population Hoechst High Intensity Objects (%) [2, 5]: 7% and 8%
- Population Membrane Permeable-Phenotype (%) [2, 5]: 4% and 2%
- Population Mitochondria Different-Phenotype (%) [2, 5]: 82% and 75%
- Population Mitotic Cells (%) [2, 5]: 21% and 19%
- Population Normal (%) [2, 5]: 92% and 91%
- Population Pyknosed Nuclei (%) [2, 5]: 35%
- Population Tubulin-Different-Phenotype (%) [2, 5]: 97%
- Total Cell Count [2, 5]: 476 and 483
- Population Apoptotic (%) [2, 6]: 47% and 69%
- Population Fragmented Nuclei (%) [2, 6]: 6%
- Population Healthy Nuclei (%) [2, 6]: 85% and 84%
- Population Hoechst High Intensity Objects (%) [2, 6]: 8% and 9%
- Population Membrane Permeable-Phenotype (%) [2, 6]: 3%
- Population Mitochondria Different-Phenotype (%) [2, 6]: 12% and 17%
- Population Mitotic Cells (%) [2, 6]: 52% and 30%
- Population Normal (%) [2, 6]: 91% and 90%
- Population Pyknosed Nuclei (%) [2, 6]: 7% and 8%
- Population Tubulin-Different-Phenotype (%) [2, 6]: 63% and 68%
- Total Cell Count [2, 6]: 1032 and 692
- Population Apoptotic (%) [2, 7]: 87% and 80%
- Population Fragmented Nuclei (%) [2, 7]: 4% and 2%
- Population Healthy Nuclei (%) [2, 7]: 50% and 51%
- Population Hoechst High Intensity Objects (%) [2, 7]: 20% and 25%
- Population Membrane Permeable-Phenotype (%) [2, 7]: 6% and 4%
- Population Mitochondria Different-Phenotype (%) [2, 7]: 65% and 68%
- Population Mitotic Cells (%) [2, 7]: 12% and 20%
- Population Normal (%) [2, 7]: 79% and 74%
- Population Pyknosed Nuclei (%) [2, 7]: 45%
- Population Tubulin-Different-Phenotype (%) [2, 7]: 84% and 89%
- Total Cell Count [2, 7]: 441 and 428
- Population Apoptotic (%) [2, 8]: 22% and 35%
- Population Fragmented Nuclei (%) [2, 8]: 14% and 7%
- Population Healthy Nuclei (%) [2, 8]: 82% and 88%
- Population Hoechst High Intensity Objects (%) [2, 8]: 9% and 11%
- Population Membrane Permeable-Phenotype (%) [2, 8]: 3% and 1%
- Population Mitochondria Different-Phenotype (%) [2, 8]: 1% and 3%
- Population Mitotic Cells (%) [2, 8]: 77% and 64%
- Population Normal (%) [2, 8]: 90% and 88%
- Population Pyknosed Nuclei (%) [2, 8]: 3% and 4%
- Population Tubulin-Different-Phenotype (%) [2, 8]: 26% and 35%
- Total Cell Count [2, 8]: 2589 and 1346
- Population Apoptotic (%) [2, 9]: 85% and 77%
- Population Fragmented Nuclei (%) [2, 9]: 4% and 3%
- Population Healthy Nuclei (%) [2, 9]: 32% and 30%
- Population Hoechst High Intensity Objects (%) [2, 9]: 21% and 24%
- Population Membrane Permeable-Phenotype (%) [2, 9]: 6% and 5%
- Population Mitochondria Different-Phenotype (%) [2, 9]: 58%
- Population Mitotic Cells (%) [2, 9]: 14% and 22%
- Population Normal (%) [2, 9]: 78% and 75%
- Population Pyknosed Nuclei (%) [2, 9]: 62% and 66%
- Population Tubulin-Different-Phenotype (%) [2, 9]: 82% and 81%
- Total Cell Count [2, 9]: 411 and 392
- Population Apoptotic (%) [3, 4]: 100% and 76%
- Population Healthy Nuclei (%) [3, 4]: 57% and 82%
- Population Hoechst High Intensity Objects (%) [3, 4]: 0%
- Population Membrane Permeable-Phenotype (%) [3, 4]: 21% and 13%
- Population Mitochondria Different-Phenotype (%) [3, 4]: 18% and 27%
- Population Mitotic Cells (%) [3, 4]: 0% and 23%
- Population Normal (%) [3, 4]: 100% and 99%
- Population Pyknosed Nuclei (%) [3, 4]: 17% and 10%
- Population Tubulin-Different-Phenotype (%) [3, 4]: 46% and 30%
- Population Apoptotic (%) [3, 5]: 96% and 91%
- Population Fragmented Nuclei (%) [3, 5]: 14% and 11%
- Population Healthy Nuclei (%) [3, 5]: 5% and 3%
- Population Hoechst High Intensity Objects (%) [3, 5]: 0%
- Population Membrane Permeable-Phenotype (%) [3, 5]: 100%
- Population Mitochondria Different-Phenotype (%) [3, 5]: 50% and 66%
- Population Mitotic Cells (%) [3, 5]: 3% and 8%
- Population Normal (%) [3, 5]: 100%
- Population Pyknosed Nuclei (%) [3, 5]: 79% and 85%
- Population Tubulin-Different-Phenotype (%) [3, 5]: 100%
- Population Apoptotic (%) [3, 6]: 83% and 85%
- Population Fragmented Nuclei (%) [3, 6]: 23% and 9%
- Population Healthy Nuclei (%) [3, 6]: 65% and 74%
- Population Hoechst High Intensity Objects (%) [3, 6]: 0%
- Population Membrane Permeable-Phenotype (%) [3, 6]: 26% and 12%
- Population Mitochondria Different-Phenotype (%) [3, 6]: 23% and 34%
- Population Mitotic Cells (%) [3, 6]: 16% and 14%
- Population Normal (%) [3, 6]: 100%
- Population Pyknosed Nuclei (%) [3, 6]: 11% and 16%
- Population Tubulin-Different-Phenotype (%) [3, 6]: 47% and 34%
- Population Apoptotic (%) [3, 7]: 91% and 90%
- Population Fragmented Nuclei (%) [3, 7]: 14% and 22%
- Population Healthy Nuclei (%) [3, 7]: 3% and 0%
- Population Hoechst High Intensity Objects (%) [3, 7]: 2% and 0%
- Population Mitotic Cells (%) [3, 7]: 8% and 9%
- Population Normal (%) [3, 7]: 97% and 100%
- Population Pyknosed Nuclei (%) [3, 7]: 82% and 77%
- Population Apoptotic (%) [3, 8]: 84% and 94%
- Population Fragmented Nuclei (%) [3, 8]: 17% and 6%
- Population Healthy Nuclei (%) [3, 8]: 52% and 77%
- Population Hoechst High Intensity Objects (%) [3, 8]: 0%
- Population Membrane Permeable-Phenotype (%) [3, 8]: 12% and 9%
- Population Mitochondria Different-Phenotype (%) [3, 8]: 27% and 34%
- Population Mitotic Cells (%) [3, 8]: 15% and 5%
- Population Normal (%) [3, 8]: 100%
- Population Pyknosed Nuclei (%) [3, 8]: 30% and 15%
- Population Tubulin-Different-Phenotype (%) [3, 8]: 24% and 34%
- Population Apoptotic (%) [3, 9]: 96% and 89%
- Population Fragmented Nuclei (%) [3, 9]: 10% and 19%
- Population Healthy Nuclei (%) [3, 9]: 3% and 4%
- Population Hoechst High Intensity Objects (%) [3, 9]: 0%
- Population Membrane Permeable-Phenotype (%) [3, 9]: 100% and 85%
- Population Mitochondria Different-Phenotype (%) [3, 9]: 100% and 71%
- Population Mitotic Cells (%) [3, 9]: 4% and 10%
- Population Normal (%) [3, 9]: 100% and 99%
- Population Pyknosed Nuclei (%) [3, 9]: 86% and 76%
- Population Tubulin-Different-Phenotype (%) [3, 9]: 100% and 85%
